According to PMC11252922 (Proceedings of the National Academy of Sciences of the …, 2024):
Numbering of substitutions follows the chain as printed. Where no end group is shown, it is not given here. The star is where a group is joined. Cbz = O=C(OCc1ccccc1)*

Legend:
[1] = molecular target: T1, human TG2 (Homo sapiens, UniProt P21980); assay: kinetic analysis of irreversible inhibitors using 1 as the TG2 substrate; type: biochemical; conditions: KM of substrate 1 used in the inhibitor analysis (Fig. 1D legend)
T1 sequence (P21980 1-687): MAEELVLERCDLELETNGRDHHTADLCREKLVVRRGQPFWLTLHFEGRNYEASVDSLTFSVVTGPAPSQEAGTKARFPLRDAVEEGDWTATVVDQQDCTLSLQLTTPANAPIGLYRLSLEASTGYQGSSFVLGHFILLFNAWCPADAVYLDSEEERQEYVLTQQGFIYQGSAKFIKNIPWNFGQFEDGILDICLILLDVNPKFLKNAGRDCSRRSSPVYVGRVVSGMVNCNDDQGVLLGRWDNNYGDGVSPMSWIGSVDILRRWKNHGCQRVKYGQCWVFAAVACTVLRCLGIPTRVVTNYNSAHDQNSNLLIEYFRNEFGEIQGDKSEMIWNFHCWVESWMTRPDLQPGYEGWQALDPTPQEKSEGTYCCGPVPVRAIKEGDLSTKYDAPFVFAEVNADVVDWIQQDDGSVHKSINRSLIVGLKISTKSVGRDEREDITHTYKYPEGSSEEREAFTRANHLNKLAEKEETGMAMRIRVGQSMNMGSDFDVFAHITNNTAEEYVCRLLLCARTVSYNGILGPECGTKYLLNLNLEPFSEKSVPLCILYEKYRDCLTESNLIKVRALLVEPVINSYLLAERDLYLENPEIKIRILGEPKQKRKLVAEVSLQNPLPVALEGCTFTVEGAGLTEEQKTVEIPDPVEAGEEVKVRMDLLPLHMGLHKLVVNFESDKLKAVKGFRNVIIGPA
Procedure, shortened: (§1)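 N-terminally His-tagged human TG2, wild type or site-directed mutant, was expressed in E. coli BAP1 and purified by Ni-NTA, anion exchange and size exclusion. Steady-state deamidation was assayed at 1 μM enzyme with varying Gln-peptide substrate concentrations. Released NH4+ was coupled to glutamate dehydrogenase with 10 mM α-ketoglutarate and 500 μM NADH in 200 mM MOPS. Ca2+ was 5 mM unless otherwise varied.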

[2] = molecular target: T2, TG2 S3-2 Mut (E329A) (Homo sapiens, UniProt P21980, E329A); assay: steady-state kinetic analysis with S3-2 mutant; type: biochemical; conditions: S3-2 (E329A) mutant, result in words
T2 sequence (P21980 1-687 E329A): T1 sequence (P21980 1-687) with E329A
Procedure, shortened: as §1

AcPQLPF [Compound 1]
Km [1]: 175 µM
catalytic activity of S3-2 mutant against the substrate [2]: barely detectable

Cbz-Gln-Gly [ZQG, reference compound]
catalytic activity of S3-2 mutant against the substrate [2]: negligible
